Bioassay records as filed in PubChem.
A selection: hits, their analogues and other compounds. The true share with any hit is near 3.7%.
KCNK3 block: human KCNK3 channel inhibitors, primary screen, CHO cells, FluxOR thallium flux, B-score; Potassium channel subfamily K member 3 (Homo sapiens), O14649; FluxOR fluorescence; active compounds read low; B-score at 10 µM; 340,000 tested, 0.84% active; AID 602410, 2012;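 active = B-score under library mean minus 4 SD, starting fluorescence ratio at most library mean plus 5 SD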;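 also: more negative B-score means stronger inhibition of thallium flux through KCNK3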
KCNQ1 inh: inhibitors of human KCNQ1 channel, primary screen, cell-based, thallium flux, high-throughput; Potassium voltage-gated channel subfamily KQT member 1 (Homo sapiens), P51787; CHO-K1 KCNQ1, FluxOR thallium flux fluorescence; active compounds read high; B-score at 10 µM; AID 2642, 2010; 310,000 tested, 1.3% active;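 active = compounds whose thallium flux B-score, printed positive for inhibition, exceeds three library SD while starting fluorescence stays within three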;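 also: channel opened by potassium depolarization with thallium stimulus after 20 min compound exposure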
Target sequence (P51787 whole entry, looked up): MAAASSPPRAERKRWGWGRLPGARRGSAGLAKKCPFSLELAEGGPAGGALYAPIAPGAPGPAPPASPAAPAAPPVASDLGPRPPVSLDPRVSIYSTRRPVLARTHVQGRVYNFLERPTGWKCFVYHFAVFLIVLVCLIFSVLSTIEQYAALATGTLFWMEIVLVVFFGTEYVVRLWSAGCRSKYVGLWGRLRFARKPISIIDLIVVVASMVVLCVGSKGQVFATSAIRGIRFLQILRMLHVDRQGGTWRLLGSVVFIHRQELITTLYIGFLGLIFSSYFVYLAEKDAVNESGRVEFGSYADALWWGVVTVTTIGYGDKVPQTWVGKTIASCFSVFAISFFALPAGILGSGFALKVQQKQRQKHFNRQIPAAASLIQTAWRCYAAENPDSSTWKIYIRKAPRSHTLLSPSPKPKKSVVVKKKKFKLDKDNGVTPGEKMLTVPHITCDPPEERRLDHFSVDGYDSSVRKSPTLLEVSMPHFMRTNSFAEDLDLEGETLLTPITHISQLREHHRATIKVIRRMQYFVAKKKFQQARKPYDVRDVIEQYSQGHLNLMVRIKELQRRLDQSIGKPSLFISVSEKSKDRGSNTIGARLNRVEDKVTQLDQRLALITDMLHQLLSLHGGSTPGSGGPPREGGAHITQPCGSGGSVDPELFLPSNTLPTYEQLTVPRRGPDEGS
hERG protect: hERG rescue from dofetilide block, primary screen, cell-based, CHO-hERG, FluxOR thallium flux, dofetilide IC70; Voltage-gated inwardly rectifying potassium channel KCNH2 (Homo sapiens), Q12809; dofetilide IC70 present; activation (rescue from dofetilide block), less the hit threshold, % at 10 µM; 310,000 tested, 0.51% active; AID 1511, 2009;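 active = activation above the mean of controls blocked by dofetilide plus 5 SD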;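 also: thallium influx through hERG after potassium depolarization seen as dye fluorescence rise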
Kir21 block: inhibitors of mouse Kir2.1 inward-rectifier potassium channel | Inward rectifier potassium channel 2 (Mus musculus), P35561 | HEK293-Kir2.1, FluxOR thallium flux fluorescence; active compounds read low | B-score at 10 µM | 310,000 tested, 0.85% active;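 active = fluorescence ratio B-score at or below minus 3 SD of library scores, with starting-brightness B-score within 2 SD, cut at about -4.2 in these data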;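 also: channel flux triggered by added potassium and thallium sulfate stimulus; B-score of peak minus minimum fluorescence over baseline after thallium stimulus; more negative B-score means stronger Kir2.1 block with less thallium influx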
KCNK9 inh: KCNK9 potassium channel inhibitors, primary screen, HEK293 cells, thallium flux; B-score at 10 µM; Potassium channel subfamily K member 9 (Homo sapiens), Q9NPC2; AID 488922, 2010; 310,000 tested, 1.2% active; FluxOR thallium flux fluorescence; active compounds read low;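 active = ratio B-score over 3 SD below the library mean, with starting fluorescence within 5 SD of its mean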;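 also: negative B-score means less thallium flux so channel inhibition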
KCNQ1 pot: potentiators or activators of KCNQ1 channel, primary screen, cell-based, thallium flux, high-throughput; Potassium voltage-gated channel subfamily KQT member 1 (Homo sapiens), P51787; B-score at 10 µM; CHO-K1 KCNQ1, thallium flux FluxOR fluorescence; active compounds read high; 310,000 tested, 0.35% active;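 active = fluorescence ratio B-score, a plate-corrected score, at least three library SD, with initial intensity B-score within 5 SD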
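assay system = CHO-K1 cells stably expressing KCNQ1 | medium = assay buffer, equal DMSO in all wells | timing = 37 °C overnight plating, 90-min dark dye load, 20-min compound pretreatment | measured by = kinetic FluxOR thallium fluorescence, 10-s 1-Hz baseline, 110-s post-stimulus read | measure = fluorescence change relative to baseline, converted to B score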
KCNQ1 block val: KCNQ1 potassium channel inhibitors, confirmation, cell-based, Tl flux, duplicate; AID 588353, 2011; 1,600 tested, 93% active; KCNQ1 cell line, FluxOR thallium flux fluorescence; inhibition, % at 10 µM; shares compounds with KCNQ1 inh;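 active = primary screen active, with duplicate mean exceeding buffer control mean plus 3 SD of buffer wells, cut at about 28% in these data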
CHO Tl flux: thallium flux effects in parental CHO cells, counter-screen for KCNQ1 inhibitor project, cell-based, Tl flux. shares compounds with KCNQ1 inh. parental CHO-K1, FluxOR thallium flux fluorescence ratio; active compounds read low; zero means no signal rise above baseline. fluorescence ratio (Tl flux) at 10 µM. 1,600 tested, 21% active. AID 588366, 2011;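 active = mean of duplicate thallium-flux fluorescence ratios in parental host cells more than 5 SD below the buffer control mean, cut at about 0.38 in these data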;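 also: ratio is peak minus minimum fluorescence divided by baseline fluorescence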
KCNQ1 ephys val: KCNQ1 channel inhibitors, confirmation, orthogonal assay, cell-based, automated electrophysiology; shares compounds with KCNQ1 inh; KCNQ1-CHO cells, automated patch clamp current; calls only at 10 µM; 490 tested, 20% active;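 active = KCNQ1 current drop exceeding 3 SD of negative control wells, seen in both duplicate runs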;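 also: steady state current during a 2 s step from -80 to +40 mV; negative values mean current inhibition and positive values mean potentiation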
KCNQ2 inh: KCNQ2 channel inhibition, selectivity assay for KCNQ1 inhibitor project, cell-based; 1,600 tested, 71% active; shares compounds with KCNQ1 inh; inhibition, % at 10 µM; KCNQ2 cells, FluxOR thallium flux fluorescence;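 active = mean percent inhibition of the KCNQ2 thallium signal more than 5 SD above the buffer-only control wells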;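 also: KCNQ2 expressed in CHO cells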
KCNQ1 KCNE1 spec: KCNQ1/KCNE1 channel inhibition, selectivity assay for KCNQ1 inhibitor project, CHO-K1 cells, thallium flux, FluxOR. shares compounds with KCNQ1 inh. FluxOR thallium flux fluorescence. inhibition, % at 10 µM. 1,600 tested, 77% active;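 active = mean percent inhibition of duplicate wells above the buffer-only control mean plus 3 SD of those controls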
KCNK9 block conf: KCNK9 potassium channel inhibitors, confirmation, HEK293 cells, thallium flux, duplicate; 4,900 tested, 43% active; FluxOR thallium flux fluorescence; inhibition, % at 10 µM; AID 492992, 2010; shares compounds with KCNK9 inh;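 active = thallium signal inhibited by more than 5 SD of the compound-free buffer control wells, on both duplicate plates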
Kir21 sel: mouse Kir2.1 channel inhibition, confirmation, selectivity assay for KCNK9 modulator project, cell-based, HEK293, thallium flux; Kir2.1 cells, FluxOR thallium flux fluorescence; 4,900 tested, 4% active; inhibition, % at 10 µM; shares compounds with KCNK9 inh;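 active = thallium signal drop more than 5 SD beyond the mean of the no-compound control wells, seen in both duplicate plates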;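 also: signal is fluorescence rise after thallium addition divided by baseline fluorescence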
KCNK9 uninduced: thallium flux in non-induced HEK293 cells, confirmation, counter-screen for KCNK9 inhibitor project, cell-based, second counter screen, non-induced KCNK9-HEK293 | shares compounds with KCNK9 inh | FluxOR thallium flux | inhibition, % at 10 µM | 4,900 tested, 40% active;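 active = thallium signal drop beyond 5 SD of the untreated control mean, on both duplicate plates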
Hits are given with their value; 0 = inactive; - = no result shown; + = active, no number.

SMILES	KCNK3 block	KCNQ1 inh	hERG protect	Kir21 block	KCNK9 inh	KCNQ1 pot	KCNQ1 block val	CHO Tl flux	KCNQ2 inh	KCNQ1 KCNE1 spec	KCNK9 block conf	Kir21 sel	KCNK9 uninduced	others
Cc1cccc(C)c1OC1(c2ccccc2)OC(=O)c2ccccc21 (centres undefined)	0	9	0	0	-19.2	0	106.0	0	98.0%	138.0%	55.0%	32.5%	44.0%	KCNQ1 ephys val=0
Cc1ccc(S(=O)(=O)N2CCN(Cc3ccccc3C(F)(F)F)CC2)cc1	0	10	0	0	0	0	85.0	0	94.0%	94.5%	0	0	0
CCc1ccccc1NCC(=O)Nc1ccc(Cl)c(C(F)(F)F)c1	0	8	0	0	0	0	50.0	0	61.7%	0	0	0	39.5%
O=C(NCCNCCO)C1(C(F)(F)F)C/C(=C\CCO)CCCO1 (centres undefined)	0	0	0	0	0	0	-	-	-	-	-	-	-
Cc1ccc(Cl)cc1NC(=O)CC(O)(C(F)(F)F)C(F)(F)F	0	8	0	0	-19.2	0	89.5	0	0	83.0%	0	29.0%	28.0%
COc1ccc(-c2onc(C)c2-c2cnn(-c3ccccc3)c2)c(O)c1C	0	6	0	0	0	0	44.0	0	115.3%	39.0%	0	0	0
COc1ccc2c(c1)-c1nc(NC(=O)c3cccs3)sc1CC2	0	7	0	0	-16.1	0	107.5	0	100.3%	189.5%	75.0%	0	35.0%	KCNQ1 ephys val=0
O=C(Nc1ccc(Oc2cccc3ccccc23)cc1)c1ccco1	0	11	0	0	-13.6	0	160.5	0.287	0	+	53.5%	0	31.0%
CN(c1ccccc1)S(=O)(=O)c1cccc(NC(=O)CSc2n[nH]c(N)n2)c1	0	0	0	0	0	0	-	-	-	-	0	0	0
CC(=O)C1=C(C)NC(SCC(=O)c2ccc(F)cc2)=C(C#N)C1c1ccco1 (centres undefined)	0	0	0	0	0	0	-	-	-	-	-	-	-
O=C(Cc1c(O)c2ccccc2oc1=O)c1ccc(C(F)(F)F)cc1	0	0	0	0	0	0	-	-	-	-	-	-	-
